Laboratory results as given in PMC7688529 (British Journal of Clinical Pharmacology, 2020).
Where two headings read alike, the source gives them in different places.

What was measured:
[1] = type: in vivo, human; conditions: for Ratio of geometric means (treatment A/B; 90% CI) of AUC0‐t / Ratio of geometric means (treatment A/B; 90% CI) of AUC0‐∞ / Ratio of geometric means (treatment A/B; 90% CI) of Cmax: FDC‐2 vs free combination (EU‐sourced tadalafil); for CVw of AUC0‐t / CVw of AUC0‐∞ / CVw of Cmax: FDC‐2 vs free combination, intrasubject coefficient of variation; for Cmax: Treatment A FDC (FDC‐2, 10 mg/40 mg), single dose, fasted, healthy subjects; for Cmax / half-life / AUC: geometric mean (95% CI)
Procedure, shortened: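 Healthy subjects randomized to A/B or B/A. Single oral dose: 10 mg/40 mg FDC, or macitentan 10 mg plus 2 × 20 mg EU-sourced tadalafil. Fasted ≥10 h pre- to 4 h post-dose. Blood (K3EDTA) from predose to 216 h; spun ~1500 g, 10 min, 4 ± 2°C; stored ≤ −75°C, light-protected. LC-MS/MS with isotope-labelled standards. Geometric mean ratios (90% CI) and CVw from mixed-effects model.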

[2] = type: in vivo, human; conditions: for CVw of AUC0‐t / CVw of AUC0‐∞ / CVw of Cmax: intrasubject coefficient of variation; for Tmax: median (range)
Procedure, shortened: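 Healthy subjects; randomized crossover; single oral fasted dose of the 10 mg/40 mg macitentan/tadalafil FDC vs a free combination with US-sourced tadalafil; evaluated per group. Fluids withheld 1 h pre- to 1 h post-dose; observation 216–288 h. Macitentan/ACT-132577 by LC-MS/MS after acetonitrile/ethanol protein precipitation; tadalafil by LC-MS/MS after tert-butyl methyl ether extraction. Geometric mean ratios with 90% CI and intrasubject variability from a mixed-effects model.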

[3] = Stability in human plasma samples; type: physicochemical
[4] = Study AC‐077‐101: safety and tolerability evaluation; type: in vivo, human; conditions: both studies AC‐077‐101 and AC‐077‐103; administered as FDC product or as a free combination
[5] = Treatment B free combination (EU‐sourced tadalafil), median (range)
[6] = human, plasma, oral, t1/2, Treatment A FDC (FDC‐2)
[7] = human, plasma, oral, t1/2, Treatment B free combination (EU‐sourced tadalafil)
[8] = Group 1, FDC‐1 vs free combination (US‐sourced tadalafil)
[9] = Group 1, FDC‐1 vs free combination
[10] = Group 2, FDC‐2 vs free combination (US‐sourced tadalafil)
[11] = Group 2, FDC‐2 vs free combination
[12] = human, plasma, oral, Group 1, Treatment A FDC‐1 (macitentan/tadalafil 10 mg/40 mg), single dose, fasted, healthy subjects, geometric mean (95% CI)
[13] = human, plasma, oral, Group 2, Treatment B free combination (US‐sourced tadalafil), geometric mean (95% CI)
[14] = human, plasma, oral, t1/2, Group 1, Treatment B free combination (US‐sourced tadalafil), geometric mean (95% CI)
[15] = human, plasma, oral, t1/2, Group 2, Treatment A FDC‐2, geometric mean (95% CI)
[16] = human, plasma, oral, t1/2, Group 2, Treatment B free combination (US‐sourced tadalafil), geometric mean (95% CI)
[17] = human, plasma, oral, tmax, Group 1, Treatment A FDC‐1
[18] = human, plasma, oral, tmax, Group 1, Treatment B free combination (US‐sourced tadalafil)
[19] = human, plasma, oral, tmax, Group 2, Treatment A FDC‐2
[20] = human, plasma, oral, tmax, Group 2, Treatment B free combination (US‐sourced tadalafil)
[21] = human, plasma, oral, t1/2, Group 1, Treatment A FDC‐1, geometric mean (95% CI)

NS(=O)(=O)Nc1ncnc(OCCOc2ncc(Br)cn2)c1-c1ccc(Br)cc1 [ACT‐132577]
Ratio of geometric means (treatment A/B; 90% CI) of AUC0‐t [1]: 0.9970 (0.9651, 1.0300) | Ratio of geometric means (treatment A/B; 90% CI) of AUC0‐∞ [1]: 0.9936 (0.9619, 1.0264) | Ratio of geometric means (treatment A/B; 90% CI) of Cmax [1]: 1.0198 (0.9819, 1.0591) | CVw of AUC0‐t [1]: 7.93% | CVw of AUC0‐∞ [1]: 7.91% | CVw of Cmax [1]: 9.24% | Tmax [1, 5]: 48.00 (24.0–72.1) h | Tmax ([1]; human, plasma, oral): 48 h | Cmax ([1]; human, plasma, oral): 163 ng/mL | half-life [1, 6]: 49.4 h | half-life [1, 7]: 50.4 h | Geometric means ratio (treatment A/B; 90% CI) of AUC0‐t [2, 8]: 0.9826(0.9550, 1.0110) | Geometric means ratio (treatment A/B; 90% CI) of AUC0‐∞ [2, 8]: 0.9836(0.9572, 1.0107) | Geometric means ratio (treatment A/B; 90% CI) of Cmax [2, 8]: 0.9935 (0.9616, 1.0264) | CVw of AUC0‐t [2, 9]: 9.03% | CVw of AUC0‐∞ [2, 9]: 8.61% | CVw of Cmax [2, 9]: 10.32% | AUC higher after FDC‐2 than after free combination ([2]; Group 2): ~9% | Cmax higher after FDC‐2 than after free combination ([2]; Group 2): approximately 10% | Geometric means ratio (treatment A/B; 90% CI) of AUC0‐t [2, 10]: 1.0925 (1.0545, 1.1319) | Geometric means ratio (treatment A/B; 90% CI) of AUC0‐∞ [2, 10]: 1.0884 (1.0502, 1.1281) | Geometric means ratio (treatment A/B; 90% CI) of Cmax [2, 10]: 1.0983 (1.0470, 1.1520) | CVw of AUC0‐t [2, 11]: 11.20% | CVw of AUC0‐∞ [2, 11]: 11.31% | CVw of Cmax [2, 11]: 15.15% | Cmax [2, 12]: 158 ng/mL | Cmax [2, 13]: 150 ng/mL | half-life [2, 14]: 48.5 h | half-life [2, 15]: 50.5 h | half-life [2, 16]: 50.3 h | Tmax [2, 17]: 48 h | Tmax [2, 18]: 48 h | Tmax [2, 19]: 48 h | Tmax [2, 20]: 48 h | stability in plasma samples at room‐temperature [3]: at least 3 days | stability in plasma samples, freeze/thaw cycles [3]: at least 3 freeze/thaw cycles | stability in plasma samples, storage at −20°C [3]: ≥ 36 months

CCCNS(=O)(=O)Nc1ncnc(OCCOc2ncc(Br)cn2)c1-c1ccc(Br)cc1 [Macitentan, macitentan]
Ratio of geometric means (treatment A/B; 90% CI) of AUC0‐t [1]: 1.0038 (0.9677, 1.0413) | Ratio of geometric means (treatment A/B; 90% CI) of AUC0‐∞ [1]: 1.0015 (0.9675, 1.0367) | Ratio of geometric means (treatment A/B; 90% CI) of Cmax [1]: 1.0608 (1.0014, 1.1238) | CVw of AUC0‐t [1]: 8.94% | CVw of AUC0‐∞ [1]: 8.42% | CVw of Cmax [1]: 14.10% | Tmax [1, 5]: 9.00 (4.2–24.0) h | Tmax ([1]; human, plasma, oral): 9 h | AUC ([1]; human, plasma, oral, AUC0‐t, Treatment A FDC (FDC‐2)): 5810 ng·h/mL | AUC ([1]; human, plasma, oral, AUC0‐t, Treatment B free combination (EU‐sourced tadalafil)): 5790 ng·h/mL | AUC ([1]; human, plasma, oral, AUC0‐∞, Treatment A FDC (FDC‐2)): 5890 ng·h/mL | AUC ([1]; human, plasma, oral, AUC0‐∞, Treatment B free combination (EU‐sourced tadalafil)): 5880 ng·h/mL | Cmax ([1]; human, plasma, oral): 175 ng/mL | half-life [1, 6]: 16.1 h | half-life [1, 7]: 16.1 h | Geometric means ratio (treatment A/B; 90% CI) of AUC0‐t [2, 8]: 0.9815 (0.9527, 1.0113) | Geometric means ratio (treatment A/B; 90% CI) of AUC0‐∞ [2, 8]: 0.9818 (0.9537, 1.0109) | Geometric means ratio (treatment A/B; 90% CI) of Cmax [2, 8]: 1.0045 (0.9631, 1.0478) | CVw of AUC0‐t [2, 9]: 9.54% | CVw of AUC0‐∞ [2, 9]: 9.31% | CVw of Cmax [2, 9]: 13.50% | AUC higher after FDC‐2 than after free combination ([2]; Group 2): approximately 10% | Cmax higher after FDC‐2 than after free combination ([2]; Group 2): approximately 19% | Geometric means ratio (treatment A/B; 90% CI) of AUC0‐t [2, 10]: 1.1014 (1.0652, 1.1389) | Geometric means ratio (treatment A/B; 90% CI) of AUC0‐∞ [2, 10]: 1.0981 (1.0641, 1.1332) | Geometric means ratio (treatment A/B; 90% CI) of Cmax [2, 10]: 1.1901 (1.1374, 1.2451) | CVw of AUC0‐t [2, 11]: 10.80% | CVw of AUC0‐∞ [2, 11]: 10.16% | CVw of Cmax [2, 11]: 14.64% | AUC ([2]; human, plasma, oral, AUC0‐t, Group 1, Treatment A FDC‐1, geometric mean (95% CI)): 4320 ng·h/mL | AUC ([2]; human, plasma, oral, AUC0‐t, Group 1, Treatment B free combination (US‐sourced tadalafil), geometric mean (95% CI)): 4400 ng·h/mL | AUC ([2]; human, plasma, oral, AUC0‐t, Group 2, Treatment A FDC‐2, geometric mean (95% CI)): 4740 ng·h/mL | AUC ([2]; human, plasma, oral, AUC0‐t, Group 2, Treatment B free combination (US‐sourced tadalafil), geometric mean (95% CI)): 4300 ng·h/mL | AUC ([2]; human, plasma, oral, AUC0‐∞, Group 1, Treatment A FDC‐1, geometric mean (95% CI)): 4430 ng·h/mL | AUC ([2]; human, plasma, oral, AUC0‐∞, Group 1, Treatment B free combination (US‐sourced tadalafil), geometric mean (95% CI)): 4510 ng·h/mL | AUC ([2]; human, plasma, oral, AUC0‐∞, Group 2, Treatment A FDC‐2, geometric mean (95% CI)): 4830 ng·h/mL | AUC ([2]; human, plasma, oral, AUC0‐∞, Group 2, Treatment B free combination (US‐sourced tadalafil), geometric mean (95% CI)): 4390 ng·h/mL | Cmax [2, 12]: 169 ng/mL | Cmax [2, 13]: 163 ng/mL | half-life [2, 21]: 13.8 h | half-life [2, 14]: 14 h | half-life [2, 15]: 13.8 h | half-life [2, 16]: 14.4 h | Tmax [2, 17]: 9 h | Tmax [2, 18]: 9 h | Tmax [2, 19]: 9 h | Tmax [2, 20]: 9 h | tolerability [4]: well tolerated | stability in plasma samples at room‐temperature [3]: at least 3 days | stability in plasma samples, freeze/thaw cycles [3]: at least 3 freeze/thaw cycles | stability in plasma samples, storage at −20°C [3]: ≥ 36 months

CN1CC(=O)N2[C@H](c3ccc4c(c3)OCO4)c3[nH]c4ccccc4c3C[C@@H]2C1=O [Tadalafil, tadalafil]
Ratio of geometric means (treatment A/B; 90% CI) of AUC0‐t [1]: 1.0040 (0.9584, 1.0517) | Ratio of geometric means (treatment A/B; 90% CI) of AUC0‐∞ [1]: 1.0047 (0.9591, 1.0525) | Ratio of geometric means (treatment A/B; 90% CI) of Cmax [1]: 0.9015 (0.8413, 0.9661) | CVw of AUC0‐t [1]: 11.35% | CVw of AUC0‐∞ [1]: 11.34% | CVw of Cmax [1]: 16.96% | Tmax [1, 5]: 1.75 (1.0–5.0) h | Cmax ([1]; human, plasma, oral): 539 ng/mL | half-life [1, 6]: 23.3 h | half-life [1, 7]: 22.6 h | Tmax ([1]; human, plasma, oral, tmax, Treatment A FDC (FDC‐2), median (range)): 2 h | lower bound of the 90% CI of the geometric mean ratio of Cmax ([2]; FDC‐1 vs free combination, bioequivalence limits 0.8000–1.2500): 0.7167 | AUC lower after FDC‐1 than after free combination ([2]; Group 1): ~8% | Cmax lower after FDC‐1 than after free combination ([2]; Group 1): approximately 24% | Geometric means ratio (treatment A/B; 90% CI) of AUC0‐t [2, 8]: 0.9151 (0.8687, 0.9639) | Geometric means ratio (treatment A/B; 90% CI) of AUC0‐∞ [2, 8]: 0.9172 (0.8707, 0.9662) | Geometric means ratio (treatment A/B; 90% CI) of Cmax [2, 8]: 0.7588 (0.7167, 0.8034) | CVw of AUC0‐t [2, 9]: 16.71% | CVw of AUC0‐∞ [2, 9]: 16.70% | CVw of Cmax [2, 9]: 18.38% | t1/2 ([2]; Group 1, Treatment B free combination (US‐sourced tadalafil), geometric mean (95% CI)): 18.066 (16.472, 19.815) h | Tmax ([2]; Group 1, Treatment B free combination (US‐sourced tadalafil)): 3.00 (1.0–5.0) h | Geometric means ratio (treatment A/B; 90% CI) of AUC0‐t [2, 10]: 0.9764 (0.9293, 1.0259) | Geometric means ratio (treatment A/B; 90% CI) of AUC0‐∞ [2, 10]: 0.9765 (0.9293, 1.0260) | Geometric means ratio (treatment A/B; 90% CI) of Cmax [2, 10]: 0.9576 (0.9063, 1.0118) | CVw of AUC0‐t [2, 11]: 16.01% | CVw of AUC0‐∞ [2, 11]: 16.02% | CVw of Cmax [2, 11]: 17.86% | Cmax [2, 12]: 385 ng/mL | Cmax [2, 13]: 490 ng/mL | half-life [2, 21]: 18.4 h | half-life [2, 15]: 18.1 h | half-life [2, 16]: 18.5 h | Tmax [2, 17]: 4 h | Tmax [2, 18]: ~3 h | Tmax [2, 19]: 3 h | Tmax [2, 20]: 3 h | tolerability [4]: well tolerated | stability in plasma samples at room‐temperature [3]: at least 6 hours | stability in plasma samples, freeze/thaw cycles [3]: ≥ 3 freeze/thaw cycles
